# According to ChEMBL document CHEMBL1649438, “Activities of ceftobiprole and other cephalosporins against extracellular and intracellular (THP-1 macrophages and keratinocytes) forms of methicillin-susceptible and methicillin-resistant Staphylococcus aureus” (Antimicrob Agents Chemother, 2009):
# Columns and labels:
# Staphylococcus aureus [1] = assay: Antimicrobial activity against hospital-acquired methicillin-resistant Staphylococcus aureus […] infected in human THP-1 cells assessed as change in bacterial count after 24 hrs; assay type: functional, organism-based; details: THP-1, 24 h
# How it was run: (§1)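 THP-1 macrophages infected as described previously, with a postphagocytosis inoculum of 1.5 × 10⁶ to 3.0 × 10⁶ CFU/mg cell protein. Cells were exposed 24 h to increasing extracellular antibiotic concentrations. Response is the change in log10 CFU/mg protein from the inoculum (n = 3), fitted to a Hill function. E0 and Emax were extrapolated to infinitely low and high concentrations. EC50 and static concentration (graphical interpolation) are expressed as multiples of the broth MIC at pH 5.5 or 7.4.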
# Staphylococcus aureus [2] = assay: Antimicrobial activity against Panton-valentine leucocidin-positive community-acquired methicillin-resistant Staphylococcus aureus STA 44 infected in human THP-1 cells assessed as bacterial count per mg of cell protein at low extracellular compound concentration after 24 hrs; assay type: functional
# How it was run: (§2)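 THP-1 human macrophages infected with S. aureus (postphagocytosis inoculum 1.5 × 10^6 to 3.0 × 10^6 CFU/mg cell protein), then incubated 24 h with increasing extracellular antibiotic concentrations. Change in log10 CFU/mg cell protein from the postphagocytosis inoculum, n = 3. Hill function fitted on log-transformed data. Low-concentration value (E0) and high-concentration value (Emax) are extrapolated. Where a pH is given, concentrations are expressed as multiples of the broth MIC at that pH.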
# Staphylococcus aureus [3] = assay: Antimicrobial activity against methicillin-resistant Staphylococcus aureus ATCC 33591 infected in human keratinocytes assessed as change in bacterial count after 24 hrs; assay type: functional, organism-based; details: ATCC 33591, 24 h
# How it was run: (§3)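 Primary human skin keratinocytes were grown in defined keratinocyte serum-free medium, infected with a postphagocytosis inoculum of 1.5 × 10⁶ to 3.0 × 10⁶ CFU/mg cell protein, then exposed 24 h to increasing extracellular antibiotic concentrations. Change in log10 CFU/mg protein from the inoculum was fitted to a Hill equation with slope 1. E0 and Emax were extrapolated to infinitely low and high concentrations, in total drug mg/liter.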
# Staphylococcus aureus [4] = assay: Antimicrobial activity against hospital-acquired methicillin-resistant Staphylococcus aureus ATCC 33591 infected in human THP-1 cells assessed as change in bacterial count after 24 hrs at pH 7.4; assay type: functional, organism-based; details: ATCC 33591, THP-1, 24 h; how it was run: as §1
# Staphylococcus aureus [5] = assay: Bacteriostatic activity against methicillin-susceptible Staphylococcus aureus ATCC 11632 infected in human THP-1 cells assessed as change in bacterial count after 24 hrs at pH 7.4; assay type: functional
# How it was run: (§4)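 Human THP-1 macrophage-like cells were infected with S. aureus to a postphagocytosis inoculum of 1.5 × 10^6 to 3.0 × 10^6 CFU/mg cell protein. Cells were then exposed 24 h to increasing extracellular antibiotic concentrations. Response was the log10 CFU change per mg protein from the postphagocytosis inoculum, n = 3. A Hill function was fitted on log-transformed axes. E0 and Emax were extrapolated to infinitely low and high concentrations. Cs was read by graphical interpolation. Concentrations were expressed as multiples of the broth MIC at pH 5.5 or pH 7.4.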
# Staphylococcus aureus [6] = assay: Antimicrobial activity against hospital-acquired methicillin-resistant Staphylococcus aureus ATCC 33592 infected in human THP-1 cells assessed as change in bacterial count after 24 hrs; assay type: functional, organism-based; details: ATCC 33592, THP-1, 24 h; how it was run: as §1
# Staphylococcus aureus [7] = assay: Antimicrobial activity against Panton-valentine leucocidin-positive community-acquired methicillin-resistant Staphylococcus aureus isolate MEH2225605 infected in human THP-1 cells assessed as change in bacterial count after 24 hrs; assay type: functional, organism-based; details: isolate MEH2225605, THP-1, 24 h; how it was run: as §2
# Staphylococcus aureus [8] = assay: Antimicrobial activity against hospital-acquired methicillin-resistant Staphylococcus aureus […] infected in human THP-1 cells assessed as bacterial count per mg of cell protein at high extracellular compound concentration after 24 hrs; assay type: functional; how it was run: as §1
# Staphylococcus aureus [9] = assay: Antimicrobial activity against hospital-acquired vancomycin-intermediate Staphylococcus aureus NRS18 infected in human THP-1 cells assessed as bacterial count per mg of cell protein at high extracellular compound concentration after 24 hrs at pH 5.5; assay type: functional; how it was run: as §4
# Staphylococcus aureus [10] = assay: Ratio of MIC for hospital-acquired methicillin-resistant Staphylococcus aureus ATCC 33591 by microdilution method at pH 7.4 to ratio of MIC for hospital-acquired methicillin-resistant Staphylococcus aureus ATCC 33591 by microdilution method at pH 5.5; assay type: functional
# How it was run: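 MICs were determined by broth microdilution at pH 7.4 and pH 5.5. Broth was adjusted before inoculation, and pH was confirmed maintained (±0.1 unit) at the end.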
# Staphylococcus aureus [11] = assay: Antimicrobial activity against Panton-valentine leucocidin-positive community-acquired methicillin-resistant Staphylococcus aureus N4042228 infected in human THP-1 cells assessed as bacterial count per mg of cell protein at high extracellular compound concentration after 24 hrs; assay type: functional; how it was run: as §2
# Staphylococcus aureus [12] = assay: Antimicrobial activity against hospital-acquired vancomycin-intermediate Staphylococcus aureus NRS18 infected in human THP-1 cells assessed as bacterial count per mg of cell protein at low extracellular compound concentration after 24 hrs; assay type: functional; how it was run: as §4
# Staphylococcus aureus [13] = assay: Antimicrobial activity against hospital-acquired vancomycin-intermediate Staphylococcus aureus NRS18 infected in human THP-1 cells assessed as change in bacterial count after 24 hrs at pH 5.5; assay type: functional, organism-based; details: NRS18, THP-1, 24 h; how it was run: as §1
# Staphylococcus aureus [14] = assay: Bacteriostatic activity against methicillin-susceptible Staphylococcus aureus NRS52 infected in human THP-1 cells assessed as change in bacterial count after 24 hrs at pH 5.5; assay type: functional; how it was run: as §4
# Staphylococcus aureus [15] = assay: Antimicrobial activity against Panton-valentine leucocidin-positive community-acquired methicillin-resistant Staphylococcus aureus N4090440 infected in human THP-1 cells assessed as change in bacterial count after 24 hrs at pH 5.5; assay type: functional, organism-based; details: N4090440, THP-1, 24 h; how it was run: as §2
# Staphylococcus aureus [16] = assay: Antimicrobial activity against Panton-valentine leucocidin-positive community-acquired methicillin-resistant Staphylococcus aureus N4042228 infected in human THP-1 cells assessed as bacterial count per mg of cell protein at high extracellular compound concentration after 24 hrs at pH 5.5; assay type: functional; how it was run: as §2
# Staphylococcus aureus [17] = assay: Antimicrobial activity against methicillin-susceptible Staphylococcus aureus […] infected in human THP-1 cells assessed as change in bacterial count after 24 hrs at pH 7.4; assay type: functional, organism-based; details: THP-1, 24 h; how it was run: as §1
# Staphylococcus aureus [18] = assay: Bacteriostatic activity against Panton-valentine leucocidin-positive community-acquired methicillin-resistant Staphylococcus aureus STA 228 infected in human THP-1 cells assessed as change in bacterial count after 24 hrs at pH 5.5; assay type: functional; how it was run: as §1
# Staphylococcus aureus [19] = assay: Antimicrobial activity against hospital-acquired vancomycin-intermediate Staphylococcus aureus NRS126 infected in human THP-1 cells assessed as change in bacterial count after 24 hrs at pH 5.5; assay type: functional, organism-based; details: NRS126, THP-1, 24 h; how it was run: as §1
# Staphylococcus aureus [20] = assay: Antimicrobial activity against hospital-acquired vancomycin-intermediate Staphylococcus aureus NRS126 infected in human THP-1 cells assessed as bacterial count per mg of cell protein at low extracellular compound concentration after 24 hrs; assay type: functional; how it was run: as §4
# Staphylococcus aureus [21] = assay: Antimicrobial activity against methicillin-resistant Staphylococcus aureus ATCC 33591 infected in human keratinocytes assessed as bacterial count per mg of cell protein at high extracellular compound concentration after 24 hrs; assay type: functional; how it was run: as §3
# Staphylococcus aureus [22] = assay: Antimicrobial activity against methicillin-susceptible Staphylococcus aureus NRS52 infected in human THP-1 cells assessed as change in bacterial count after 24 hrs at pH 7.4; assay type: functional, organism-based; details: NRS52, THP-1, 24 h; how it was run: as §1
compound,measurement,setting,value
Nc1nc(/C(=N/O)C(=O)N[C@@H]2C(=O)N3C(C(=O)O)=C(/C=C4\CCN([C@@H]5CCNC5)C4=O)CS[C@H]23)ns1 [CEFTOBIPROLE],EC50,Staphylococcus aureus [1],0.73 µg/mL
same,log10cfu,Staphylococcus aureus [2],2.82
same,EC50,Staphylococcus aureus [3],1.08 µg/mL
same,EC50,Staphylococcus aureus [4],0.28 ×MIC
same,Activity,Staphylococcus aureus [5],0.6 × MIC
same,EC50,Staphylococcus aureus [6],1.23 µg/mL
same,EC50,Staphylococcus aureus [7],0.82 µg/mL
same,log10cfu,Staphylococcus aureus [8],-0.9
same,log10cfu,Staphylococcus aureus [9],1.01
same,fold change (FC),Staphylococcus aureus [10],4
same,log10cfu,Staphylococcus aureus [11],-1.12
same,log10cfu,Staphylococcus aureus [12],2.83
same,EC50,Staphylococcus aureus [13],0.77 ×MIC
same,Activity,Staphylococcus aureus [14],1.19 × MIC
same,EC50,Staphylococcus aureus [15],0.54 × MIC
same,log10cfu,Staphylococcus aureus [16],-1.02
same,EC50,Staphylococcus aureus [17],0.2 × MIC
same,Activity,Staphylococcus aureus [18],1.45 × MIC
same,EC50,Staphylococcus aureus [19],0.77 × MIC
same,log10cfu,Staphylococcus aureus [20],3.02
same,log10cfu,Staphylococcus aureus [21],-1.14
same,EC50,Staphylococcus aureus [22],0.2 ×MIC
